Data set [1] is described as follows: Cytotoxicity against hepatocytes (unknown origin) assessed as cell growth by MTT assay relative to control. The data set is classed as cell-based, Hepatocyte. On the set-up: concentration or dose not given beside the values.
For another data set, the system named is KB. The experiment in a line: Antiproliferative activity against human KB cells assessed as cell growth inhibition. It counts as functional. The procedure, abridged: (§1)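 Cell lines screened for growth inhibition and GI₅₀ derived. Each value is the mean of 3 independent experiments.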
A further data set concerns HOP-62. The experiment in a line: Antiproliferative activity against human HOP-62 cells assessed as cell growth inhibition. It counts as functional. The procedure, abridged:
as §1

The test system of the next data set is MCF7. In words: Antiproliferative activity against human MCF7 cells assessed as cell growth inhibition. The data set is classed as functional. The procedure, abridged: as §1
For the next data set, the system named is K562. In words: Antiproliferative activity against human K562 cells assessed as cell growth inhibition. It counts as functional. In a few lines: as §1
Another data set deals with PC-3. The experiment in a line: Antiproliferative activity against human PC-3 cells assessed as cell growth inhibition. It counts as functional. The procedure, abridged: as §1
Data set [2] is described as follows: Antiproliferative activity against human GURAV cells assessed as cell growth inhibition. The data set is classed as functional. In a few lines:
as §1

The text below walks through data of ChEMBL document CHEMBL4665832, “Benzylidene thiazolidinediones: Synthesis, in vitro investigations of antiproliferative mechanisms and in vivo efficacy determination in combination with Imatinib” (Bioorg Med Chem Lett, 2020).

Consider `Cc1cc(NC(=O)COc2ccc(/C=C3\SC(=O)NC3=O)cc2)no1`, for which, in data set [1], the viability is more than 70%.
Consider `Cc1ccc(NC(=O)COc2ccc(/C=C3\SC(=O)NC3=O)cc2)cc1Cl`, for which the concentration for 50% growth inhibition (GI50) in the data set with KB was 99.6 µM; in the data set with HOP-62 it was more than 100 µM; in the data set on MCF7, 61.8 µM; in the data set with K562, 19.6 µM; with PC-3 it was more than 100 µM; in data set [2] it was 71.4 µM. In data set [1], the viability was more than 70%.
For `O=C(COc1ccc(/C=C2\SC(=O)NC2=O)cc1)Nc1ccccn1`, in data set [1], the viability was more than 70%.
For `CCc1ccc(CCOc2ccc(CC3SC(=O)NC3=O)cc2)nc1` (centres undefined) [PIOGLITAZONE], the GI50 with K562 worked out at 40.1 µM.
As for `O=C(COc1ccc(/C=C2\SC(=O)NC2=O)cc1)Nc1ncc([N+](=O)[O-])s1`, in data set [1], the viability was more than 70%.
Regarding `COc1cccc2c1C(=O)c1c(O)c3c(c(O)c1C2=O)C[C@@](O)(C(=O)CO)C[C@@H]3O[C@H]1C[C@H](N)[C@H](O)[C@H](C)O1` [DOXORUBICIN], the 50% growth inhibitory concentration (GI50) (in the data set on KB; with HOP-62; in the data set on MCF7; in the data set with K562; with PC-3; in data set [2]) was less than 0.1 µM throughout.
Consider `Cc1c(NC(=O)COc2ccc(/C=C3\SC(=O)NC3=O)cc2)c(=O)n(-c2ccccc2)n1C`, for which the viability in data set [1] is more than 70%.
As for `O=C(COc1ccc(/C=C2\SC(=O)NC2=O)cc1)Nc1ccccc1`, the GI50 was more than 100 µM in the data set on KB; more than 100 µM with HOP-62; 74.5 µM with MCF7; 17.6 µM in the data set with K562; more than 100 µM with PC-3; 57 µM in data set [2]. The viability in data set [1] was more than 70%.
`O=C(COc1ccc(/C=C2\SC(=O)NC2=O)cc1)Nc1c(F)cc(Br)cc1F`: the GI50 in the data set on KB is more than 100 µM; in the data set with HOP-62 it was 75.2 µM; in the data set with MCF7 it was 57.3 µM; in the data set with K562, 23.1 µM; with PC-3, more than 100 µM; in data set [2] it was 64.1 µM. Further, the viability in data set [1] is more than 70%.
For `O=C(COc1ccc(/C=C2\SC(=O)NC2=O)cc1)Nc1ccc([N+](=O)[O-])cc1`, the 50% growth inhibitory concentration (GI50) with KB was more than 100 µM; with HOP-62, more than 100 µM; with MCF7, 72.5 µM; in the data set on K562 it was 29.5 µM; in the data set on PC-3 it was more than 100 µM; in data set [2] it was more than 100 µM. Moreover, in data set [1], the viability is more than 70%.
`O=C(COc1ccc(/C=C2\SC(=O)NC2=O)cc1)Nc1ccc(C(F)(F)F)cc1Cl`: the GI50 in the data set with KB was 78.6 µM; in the data set with HOP-62, more than 100 µM; in the data set on MCF7, 67.4 µM; with K562, 16.3 µM; with PC-3, more than 100 µM; in data set [2] it was 99.3 µM. The viability in data set [1] is more than 70%.
Take `O=C(COc1ccc(/C=C2\SC(=O)NC2=O)cc1)Nc1ccc(Br)cc1`: the GI50 was 32.1 µM with KB; 45.4 µM with HOP-62; 55.1 µM with MCF7; 23.4 µM with K562; 86.6 µM in the data set with PC-3; 54.4 µM in data set [2]. The viability in data set [1] was more than 70%.
With `Cc1cccc2sc(NC(=O)COc3ccc(/C=C4\SC(=O)NC4=O)cc3)nc12`, the concentration for 50% growth inhibition (GI50) in the data set with KB is more than 100 µM; with HOP-62, more than 100 µM; with MCF7, 61.2 µM; with K562, 45.8 µM; with PC-3, more than 100 µM; in data set [2], 58.7 µM. For the same compound, in data set [1], the viability is more than 70%.
With `Cc1cc(Br)ccc1NC(=O)COc1ccc(/C=C2\SC(=O)NC2=O)cc1`, the 50% growth inhibitory concentration (GI50) in the data set on KB is more than 100 µM; in the data set on HOP-62 it was more than 100 µM; in the data set with MCF7, 66.8 µM; in the data set on K562, 20.7 µM; in the data set on PC-3, more than 100 µM; in data set [2] it was 69.7 µM. Further, in data set [1], the viability is more than 70%.
For `CCCCC1=NC2(CCCC2)C(=O)N1NC(=O)COc1ccc(/C=C2\SC(=O)NC2=O)cc1`, in data set [1], the viability is more than 70%.
On the same count and under the same terms, for `O=C1NC(=O)/C(=C/c2ccc(OCC(=O)N3C(=O)c4ccccc4S3(=O)=O)cc2)S1` the value was more than 70%.
